From paper PMC4131791 (Memórias do Instituto Oswaldo Cruz, 2014)
≈ marks a conversion by molar mass, not a printed value.

System: Trypanosoma cruzi (Tulahuen strain) expressing β-galactosidase, trypomastigote and amastigote forms
Format: cell-based
Settings: L929, read-out: IC50 of the positive control
Procedure, shortened: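 L929 fibroblasts were seeded at 4,000/well in phenol red-free RPMI-1640 with 10% FBS and glutamine, then left overnight at 37 °C with 5% CO2. Cells were infected with β-galactosidase Tulahuen trypomastigotes at 40,000/well for 2 h, and free parasites were washed out. After 48 h, test compound (about 100-2 µM, triplicate, from DMSO stocks) was added. After seven days of culture, 100 µM CPRG with 0.1% Nonidet P-40 was added overnight at 37 °C and A570 read. Results were expressed as % growth inhibition, with IC50 by linear interpolation. Benznidazole served as positive control.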

O=C(Cn1ccnc1[N+](=O)[O-])NCc1ccccc1 [Benznidazole, benznidazole]
IC50: 1 µg/mL (≈ 3.84 µM)
